Exocytosis inh – lytic granule exocytosis inhibition; TALL-104 LAMP-1 surface exposure, flow cytometry; cells stimulated with thapsigargin and PMA; inhibition, % at 10 µM; 360,000 compounds, 0.66% hits; AID 651702;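 active = inhibition above about 55%, limit read from the data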
MC4R ag barr – activates human MC4R beta-arrestin recruitment | P32245 | U2OS MC4R beta-arrestin complementation, luminescence; percent of melanotan II response, DMSO zero | 360,000 compounds, 0.98% hits | activation, % at 8.9 µM;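 active = activation above a per-plate cutoff, the mean activation of sample wells on that plate plus 3 SD, cut at about 8% in these data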
Target sequence (P32245 whole entry, looked up): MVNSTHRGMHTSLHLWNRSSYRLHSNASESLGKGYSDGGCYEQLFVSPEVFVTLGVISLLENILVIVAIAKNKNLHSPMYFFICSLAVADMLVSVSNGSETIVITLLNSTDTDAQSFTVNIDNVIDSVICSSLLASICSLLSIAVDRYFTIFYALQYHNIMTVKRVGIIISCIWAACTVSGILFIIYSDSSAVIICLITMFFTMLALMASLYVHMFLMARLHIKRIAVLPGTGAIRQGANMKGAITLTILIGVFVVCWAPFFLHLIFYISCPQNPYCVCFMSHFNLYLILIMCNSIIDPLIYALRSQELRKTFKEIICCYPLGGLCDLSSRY
EP2 modulator – EP2 receptor (human) modulation; induction, % at 25 µM; 260,000 compounds, 0.83% hits; EP2-expressing cells, cAMP HTRF FRET, PGE2 co-stimulation; AID 940;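 active = compounds whose cAMP rise, as percent of the full-agonist control response, exceeds 60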;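 also: rat C6 glioma line stably carrying human EP2 under a CMV promoter; the protocol text gives 20 µM as final concentration; 100% = response of wells given 1 µM PGE2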
MC4R antagonist – antagonists of human melanocortin 4 receptor (MC4R) | MC4R-expressing cells, MTII-stimulated cAMP, LANCE TR-FRET | inhibition, % at 6.5 µM | 360,000 compounds, 0.48% hits | AID 540295;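 active = inhibition above its plate's cutoff, the mean of tested wells on that plate plus 3 SD, cut at about 29% in these data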;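 also: 0% = Melanotan II alone and 100% = Melanotan II plus saturating MCL0020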
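Material – human MC4R-expressing U2OS cells · Repeats – no replicates · Detection – TR-FRET with Eu-cAMP and labeled anti-cAMP, 671 nm · Times – compound 30 min, challenge 1 h, detection 1 h · Compound – single nominal compound dose of 6.5 µM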
PGE2 EP2 inh – EP2 receptor (human) inhibition. P43116. C6 glioma cells expressing human EP2, cAMP TR-FRET; cells stimulated with saturating PGE2. inhibition, % at 25 µM. 260,000 compounds, 0.52% hits. AID 1422;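 active = percent inhibition above 40 after rounding to a whole number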;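 also: rat C6 glioma host cells with rolipram phosphodiesterase inhibitor present; the protocol text gives 20 µM as final concentration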
T cell modulator – T cell immune modulation candidate. response (vesicle binding), % at 7 µM. 2C CD8+ T cell-vesicle binding, flow cytometry; hits give low values. 330,000 compounds, 0.068% hits;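 active = response, share of CD8 T cells binding vesicles, and their 90th percentile fluorescence all below set limits, cut at about 80% in these data, passing the limit was not always enough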;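 also: values below 100% mean blocked vesicle binding to the CD8+ T cells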
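System: murine 2C transgenic CD8+ T lymphocytes; also added: QL9-loaded Drosophila micro-vesicles; times: binding 1.5 h at 37 °C; measured by: flow cytometry, PE anti-B7-1 (FL2) versus Alexa647 anti-CD8 (FL8), PFA-fixed; control set: Peptide-free naked vesicles (low) and QL9 vesicles with 0.7% DMSO vehicle (high)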
EP2 cAMP induct – EP2 receptor cAMP induction, counter-screens negative. shares compounds with EP2 modulator. C6 glioma EP2 cells, cAMP HTRF induction; plus low (about EC15) PGE2 agonist. calls only at 20 µM (by protocol). 1,300 compounds, 47% hits;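 active = cAMP induction above 50% in the main assay while under 30% in all four parallel counter assays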;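 also: rat C6 glioma cells stably expressing human EP2 receptor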
The depositor's hits bear a star; i = inactive; / = no result given; + = active, no number; ! = not active in a repeat. An excerpt weighted towards active compounds, which were near 2.6% of everything screened.

SMILES	Exocytosis inh	MC4R ag barr	EP2 modulator	MC4R antagonist	PGE2 EP2 inh	T cell modulator	EP2 cAMP induct
Cc1nc2scc(-c3cccs3)c2c(=O)[nH]1	1	-1	-2	3	9	634	/
Cc1cccc(NC(=S)NC(=O)/C=C/c2cccs2)c1	/	/	-31	/	11	/	/
CC(=O)Nc1ccc(NC(=O)COC(=O)C2c3ccccc3Oc3ccccc32)cc1	0	-2	-44	-4	7	/	/
CCOC(=O)C(C)Sc1nc(-c2ccccc2)nc2ccccc12 (configuration not stated)	-14	-1	87*	5	3	440	+
CC(C)c1cc(=O)oc2c3c4c(cc12)CCCN4CCC3	0	-1	54	11	3	264	+
CCOP(=O)(OCC)c1nc(/C=C/c2ccccc2)oc1NCc1ccccc1	-2	1	51	12	3	316	i
Cc1ccc(S(=O)(=O)N2CCN(Cc3cc(C(C)(C)C)ccc3O)CC2)cc1	-10	-1	/	-4	/	178	/
c1ccc2c(c1)OCC(c1csc3ncnc(N4CCCCC4)c13)O2 (configuration not stated)	2	3	84*	10	19	590	+
Oc1ccc(C(=S)N2CCCCC2)cc1	6	0	-9	13	12	255	/
O=c1cc(N2CCCCC2)c(-c2ccccc2)nn1Cc1cccc(Cl)c1	-1	0	81*	12	7	469	+
COc1ccc(-c2nc3ccccn3c2C=O)cc1	2	0	-5	19	7	i	/
CCN(C(=O)Cn1nc(C(=O)O)c2ccccc2c1=O)C1CCCCC1	-5	-2	3	-3	6	270	/
NC(=O)c1ccsc1NC(=O)Cc1ccc([N+](=O)[O-])cc1	-6	1	-67	11	8	319	/
COc1cccc(NC(=O)C2CCN(S(=O)(=O)c3ccc4[nH]c(=O)ccc4c3)CC2)c1	2	-1	/	9	/	650	/
Cc1ccnn1CCC(=O)O	-3	0	-21	11	7	156	/
COc1ccc(-c2csc(Nc3ccccc3)[n+]2Cc2ccccc2)cc1	7	-2	43	14	9	315	/
Cc1noc(C)c1CSc1ncnc2sc3c(c12)CCCCC3	-2	2	56	14	9	434	+
COc1cccc(N(CC(=O)NC2CCCC2)C(=O)CCC(=O)Nc2nccs2)c1	-6	-1	/	25	/	372	/
O=C(NC(=S)Nc1ccccc1Br)C1CCCC1	-1	-2	/	17	/	301	/
COC(=O)C(C)Sc1ncnc2c1nnn2-c1ccc(F)cc1 (configuration not stated)	0	-2	56	13	-2	435	i
Cc1ccccc1NC(=S)NC(NC(=O)c1ccco1)C(Cl)(Cl)Cl (configuration not stated)	8	-1	-31	4	5	259	/
Cc1oc2c(CN3CCCCC3C)c(O)ccc2c(=O)c1-c1ccccc1 (configuration not stated)	-6	0	/	-6	/	299	/
c1ccn(-c2ncnc3sc4c(c23)CCCC4)c1	-2	-1	65*	-1	10	144	+
COC(=O)c1c(NC(=O)c2ccccc2N(C)S(=O)(=O)c2ccccc2)sc2c1CCCC2	-1	-1	54	-3	0	/	i
CC1=NN(c2ccc(S(=O)(=O)O)cc2)C(=O)/C1=C\c1ccc(Cl)cc1	/	/	50	/	43*	/	i
SMILES	Exocytosis inh	MC4R ag barr	EP2 modulator	MC4R antagonist	PGE2 EP2 inh	T cell modulator	EP2 cAMP induct
COc1ccc(S(=O)(=O)N2c3cc(C)ccc3OCC2C(C)(C)C)cc1 (configuration not stated)	-2	-2	66*	-19	9	314	+
COc1ccc(NS(=O)(=O)c2ccc(NC(=S)NC(=O)c3ccc(F)cc3)cc2)nn1	11	-2	-100	9	10	171	/
COCC(=O)Nc1ccc(N2CCN(c3ccccc3)CC2)c(F)c1	0	-3	/	5	/	279	/
CCC(C(=O)NCCC1=CCCCC1)c1ccccc1 (configuration not stated)	-5	6	24	4	2	287	/
O=C(c1cccs1)N1N=C(c2ccccc2)CC1c1ccc(O)cc1 (configuration not stated)	7	1	74*	7	14	i	i
Cc1cc2cc(CN(CCc3ccccc3)Cc3nnnn3CC3CCCO3)c(=O)[nH]c2cc1C (configuration not stated)	/	/	-20	/	5	/	/
CCN(CC)C(=O)c1nn(-c2ccccc2)c2c1C1CCC2(C)C1(C)C (configuration not stated)	2	-5	72*	11	7	421	i
CN(Cc1ccccc1)C(=O)c1ccc(Nc2nc(C(N)Cc3ccccc3)cs2)nc1 (configuration not stated)	12	1	/	-2	/	/	/
CCN(C(=O)c1cc2cc3ccc(C)cc3nc2o1)c1ccc(OC)cc1	1	0	-3	22	7	127	/
CC(C)c1nc(N2CCN(C(=O)c3ccccc3)CC2)c(C#N)c2c1COC(C)(C)C2	0	3	77*	9	5	427	+
CCCCCCCCS(=O)C1CS(=O)(=O)CC1O (configuration not stated)	7	-1	3	3	11	641	/
Cc1ccc(-n2c(=S)[nH]c3c(oc4ccccc43)c2=O)cc1C	0	-3	74*	8	16	377	i
COc1ccc(C(=O)Nc2ccccc2N2CCCCC2)cc1[N+](=O)[O-]	0	1	52	-7	5	313	+
CC1Cc2ccccc2N1CC(=O)NC(c1ccccc1)c1ccccc1 (configuration not stated)	0	0	72*	14	10	262	+
O=C(Nc1cccn(Cc2c(F)cccc2Cl)c1=O)NC1CCCCC1	-5	-3	-51	-6	11	142	/
CCc1nc(N2CCCCC2)c2oc3ccccc3c2n1	1	2	76*	6	8	580	i
CNC(=O)c1cc2c(=O)n3cc(C)ccc3nc2n(C(C)C)c1=N	-3	2	73*!	-5	14	159	i
CC1CC(C)CN(CC(=O)NC(c2ccccc2)c2ccccc2)C1 (configuration not stated)	1	0	72*	1	9	360	i
N#Cc1c(N)nc2c3c(sc(=N)c2c1N)NC(=O)CC3c1c(F)cccc1Cl (configuration not stated)	-2	0	68*	-48	8	570	+

Source: PubChem BioAssay (several laboratories)
